In ChEMBL document CHEMBL3351594, “Cytotoxic dimeric epipolythiodiketopiperazines from the ascomycetous fungus Preussia typharum” (J Nat Prod, 2014):
Active and inactive are the calls of the source. The calls are words filed in the database; no cut-off is given here.

How the values were obtained:
[1] = Cytotoxicity against human PC3 cells by SRB method; assay type: functional
Procedure, shortened: (§1)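 NCI-60 in vitro drug screening panel. Values are the molar concentrations giving 50% growth inhibition (GI50) and total growth inhibition (TGI).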

DU-145 = assay: Cytotoxicity against human DU145 cells by SRB method; assay type: functional; procedure, shortened: as §1
BT-549 = assay: Cytotoxicity against human BT549 cells by SRB method; assay type: functional; procedure, shortened: as §1
[2] = Cytotoxicity against human P-gp expressing SKOV3-M6/6 cells by SRB assay; assay type: functional
Procedure, shortened: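 SRB assay in SK-OV-3/MDR-1-6/6 cells, a single-cell clone of SKOV-3/MDR1 (P-gp). Percent cell growth follows Boyd et al. GI50 was derived from dose–response curves of percent growth. Results are mean ± SE of n = 3 or 4 independent experiments. Relative resistance is calculated against parental SK-OV-3.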

HeLa = assay: Inhibition of Histone-lysine N-methyltransferase Su(var)3-9 in human HeLa cells assessed as high H3K9me3 expression at 200 nM after 1 to 24 hrs by immunoblotting analysis; assay type: cell-based
Procedure, shortened: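 HeLa cells treated with vehicle or 200 nM for 1–24 h; log-phase cells lysed with protease inhibitors, equal protein by SDS-PAGE, PVDF transfer, probed for H3K9me3 and actin, ECL detection.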

CCRF-CEM = assay: Cytotoxicity against human CCRF-CEM cells by SRB method; assay type: functional; procedure, shortened: as §1
MOLT-4 = assay: Cytotoxicity against human MOLT4 cells by SRB method; assay type: functional; procedure, shortened: as §1
NCI-H460 = assay: Cytotoxicity against human NCI-H460 cells by SRB method; assay type: functional; procedure, shortened: as §1
SF-539 = assay: Cytotoxicity against human SF539 cells by SRB method; assay type: functional; procedure, shortened: as §1
SNB-75 = assay: Cytotoxicity against human SNB75 cells by SRB method; assay type: functional
Procedure, shortened: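 NCI-60 in vitro screen panel of human tumor lines; GI50 (molar concentration giving 50% growth inhibition) and TGI (total growth inhibition) taken from dose–response data.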

[3] = read-out: LC50 (the source's name)

In the case of CC(C)[C@@]12SS[C@]3(C(=O)N1C)[C@@H](O)[C@]1(C45c6ccccc6N[C@H]4N4C(=O)[C@@]6(CO)SS[C@@]4(C(=O)N6C)[C@H]5O)c4ccccc4N[C@@H]1N3C2=O (stereo partly specified), the GI50 ([1]; PC-3) is reported as 15.5 nM, the TGI ([1]; PC-3) is reported as 60.3 nM and the CC50 ([1]; PC-3, read-out: LC50 (the source's name)) is reported as 209 nM. For the same compound, the GI50 (DU-145) was 14.8 nM, the TGI (DU-145) was 53.7 nM and the CC50 (DU-145; [3]) was 200 nM. It also gave a GI50 (BT-549) of 14.8 nM, a TGI (BT-549) of 66.1 nM and a CC50 (BT-549; [3]) of 209 nM. For the same compound, the GI50 [2] was 33 nM, the inhibition (HeLa) was “inactive” and the GI50 (CCRF-CEM) was 9.3 nM. For the same compound, the TGI (CCRF-CEM) was 38 nM, the CC50 (CCRF-CEM; [3]) was > 50000 nM and the GI50 (MOLT-4) was 13.2 nM. The TGI (MOLT-4) was 67.6 nM, the CC50 (MOLT-4; [3]) was > 50000 nM and the GI50 (NCI-H460) was 20.9 nM. For the same compound, the TGI (NCI-H460) was 75.9 nM, the CC50 (NCI-H460; [3]) was 246 nM and the GI50 (SF-539) was 15.1 nM. It also gave a TGI (SF-539) of 58.9 nM, a CC50 (SF-539; [3]) of 200 nM and a GI50 (SNB-75) of 13.5 nM. The TGI (SNB-75) was 50.1 nM and the CC50 (SNB-75; [3]) was 158 nM.
